# Active and inactive are the calls of the source.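 Rule for the calls, unless noted: active = viability at or below 10% of carrier control in both of two separate runs; inconclusive = viability at or below 10% in only one of the two runs; inactive = the rest.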
# What was measured:
# [1] = Her2 expression decrease, cell viability multiplex – SKBR3 breast tumor cells, AlphaScreen, ATP viability, primary screen (AID 461;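 active = Her2 level under about 52% in both replicate screens, with viability over 70% of control, limit read from the data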;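 for Her2 level: lower value means less Her2 protein in the cells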;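 for viability: percent of carrier control wells set as 100% viability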); conditions: SKBR3 Her2 protein level, 18-24 h, measured here: SKBR3 viability, ATP luminescence, at 10 µM
# [2] = target: Receptor tyrosine-protein kinase erbB-2 (Homo sapiens) (UniProt P04626); test: as above; conditions: 18-24 h, at 10 µM, stronger effect = lower value
# Chain of Receptor tyrosine-protein kinase erbB-2 (Homo sapiens) (P04626 whole entry, looked up): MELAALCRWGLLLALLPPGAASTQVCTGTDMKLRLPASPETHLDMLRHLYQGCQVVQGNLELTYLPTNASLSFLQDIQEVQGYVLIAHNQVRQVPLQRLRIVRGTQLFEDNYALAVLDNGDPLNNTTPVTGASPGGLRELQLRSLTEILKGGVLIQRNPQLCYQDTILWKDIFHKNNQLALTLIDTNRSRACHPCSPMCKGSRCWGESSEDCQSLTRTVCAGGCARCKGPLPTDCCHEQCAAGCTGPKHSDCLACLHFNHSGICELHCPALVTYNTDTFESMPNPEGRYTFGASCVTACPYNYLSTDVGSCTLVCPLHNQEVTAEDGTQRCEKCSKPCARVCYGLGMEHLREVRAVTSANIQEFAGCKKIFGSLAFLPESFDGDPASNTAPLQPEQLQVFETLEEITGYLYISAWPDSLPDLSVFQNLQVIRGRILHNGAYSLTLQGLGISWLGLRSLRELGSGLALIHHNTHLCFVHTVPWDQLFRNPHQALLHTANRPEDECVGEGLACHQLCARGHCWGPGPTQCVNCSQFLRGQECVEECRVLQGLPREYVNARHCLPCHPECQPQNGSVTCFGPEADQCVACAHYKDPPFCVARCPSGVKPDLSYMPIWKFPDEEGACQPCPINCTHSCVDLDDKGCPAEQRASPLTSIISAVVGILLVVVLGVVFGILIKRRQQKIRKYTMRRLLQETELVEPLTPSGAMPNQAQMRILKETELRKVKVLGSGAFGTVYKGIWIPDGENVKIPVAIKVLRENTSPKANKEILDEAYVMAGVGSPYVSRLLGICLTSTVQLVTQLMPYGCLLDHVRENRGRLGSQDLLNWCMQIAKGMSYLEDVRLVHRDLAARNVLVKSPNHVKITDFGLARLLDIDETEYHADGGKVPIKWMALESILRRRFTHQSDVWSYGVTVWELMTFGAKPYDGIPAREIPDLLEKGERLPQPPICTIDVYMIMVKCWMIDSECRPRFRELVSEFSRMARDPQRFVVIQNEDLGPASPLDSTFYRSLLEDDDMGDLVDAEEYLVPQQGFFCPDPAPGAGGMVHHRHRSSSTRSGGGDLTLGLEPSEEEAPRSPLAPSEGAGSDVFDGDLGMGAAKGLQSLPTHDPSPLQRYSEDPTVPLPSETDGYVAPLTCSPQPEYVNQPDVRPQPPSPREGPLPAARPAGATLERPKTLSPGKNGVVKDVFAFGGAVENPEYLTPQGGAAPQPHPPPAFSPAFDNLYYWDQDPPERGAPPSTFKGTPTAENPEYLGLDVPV
# [3] = reduced viability of SK-BR-3 breast cancer cells – cell-based, 24 h, human, pilot screen (AID 572); conditions: SK-BR-3 viability, CellTiter-Glo luminescence, at 10 µM, stronger effect = lower value;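 note: compound exposure lasted between 18 and 24 h rather than exactly 24 h; 100% = carrier-treated control wells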
# [4] = HUVEC growth inhibition – cell-based, human, primary screen (AID 575;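 active = viability at or below 30% in both replicate assays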;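 note: 100% = median of untreated cell wells with 0.1% DMSO on each plate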); conditions: HUVEC proliferation, CellTiter-Glo luminescence, 72 h; at 10 µM; stronger effect = lower value
# Summary of the method: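 Test system: primary human umbilical vein endothelial cells. Quantity: 1250 cells/well. Compound: single 10 µM dose, 0.1% DMSO, from 5x medium stock. Timing: 72 h treatment at 37 °C. Detection: ATP-based CellTiter-Glo luminescent read. Benchmarks: vehicle and MePR control wells. Format: 384-well plates coated with collagen.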
# [5] = H69AR cell proliferation blockers – human, duplicate replicates, primary screen (AID 580;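 active = viability at or under a set limit in both replicates, limit being median viability minus 3 SD, cut at about 48% in these data, passing the limit was not always enough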;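 note: 100% = mean luminescence of untreated wells and 0% = no signal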); conditions: H69AR lung tumor cells viability, ATP luminescence, 72 h; at 10 µM; stronger effect = lower value
# [6] = MRP1 drug-resistance reversers in H69AR cells – cell-based, doxorubicin co-treatment, pilot screen (AID 601;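 active = viability loss from added drug above about 55%, and viability with drug at most 40%, in both replicates, limit read from the data, passing the limit was not always enough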); conditions: CellTiter-Glo, 72 h, at 10 µM; for differential viability (reversal): stronger effect = higher value
# [7] = yeast transport mutant growth inhibition pilot in 384-well plates, post-Golgi transport modulator project (AID 636; in the data active = inhibition above about 31%); conditions: absorbance 615 nm, about 18 h, stronger effect = higher value
# [8] = growth suppression of yeast trafficking mutant, preliminary HTS, modulators of trafficking downstream of Golgi apparatus project, 1536-format plate, OD 615 nm (AID 637; in the data active = inhibition above about 30%); conditions: yeast transport mutant growth, absorbance 615 nm, 18 h; stronger effect = higher value
# [9] = H69AR cells + 2 uM doxorubicin, measured here: viability with 2 uM doxorubicin, stronger effect = lower value
# [10] = H69AR cells, compound alone cytotoxicity
smiles,measurement,setting,value
CC(C)COc1nc2ccccc2nc1C(C#N)C(=O)NC1CCCCC1 (stereo not given),viability,[1],99%
same,Her2 level,[2],105% (inactive)
same,viability,[3],99% (inactive)
same,viability,[4],80% (inactive)
same,viability,[5],84.9% (inactive)
same,differential viability (reversal),[6]; H69AR cells + 2 uM doxorubicin,-20.3% (inactive)
same,viability,[6]; [9],105%
same,viability,[6]; [10],84.9%
same,inhibition,[7],-4.67% (inactive)
same,inhibition,[8],31% (active)
Cn1c(SCC(=O)O)nnc1C1CCCCC1,viability,[1],102%
same,Her2 level,[2],110% (inactive)
same,viability,[3],102% (inactive)
same,viability,[4],99.7% (inactive)
same,viability,[5],92.7% (inactive)
same,differential viability (reversal),[6]; H69AR cells + 2 uM doxorubicin,-1.2% (inactive)
same,viability,[6]; [9],93.9%
same,viability,[6]; [10],92.7%
same,inhibition,[7],0.27% (inactive)
same,inhibition,[8],8.85% (inactive)
Cc1ccc(C)c(-c2nc3cc(N)ccc3o2)c1,viability,[1],78.5%
same,Her2 level,[2],106% (inactive)
same,viability,[3],78.5% (inactive)
same,viability,[4],46.6% (inactive)
same,viability,[5],102% (inactive)
same,differential viability (reversal),[6]; H69AR cells + 2 uM doxorubicin,8.46% (inactive)
same,viability,[6]; [9],93.8%
same,viability,[6]; [10],102%
same,inhibition,[7],-1.18% (inactive)
same,inhibition,[8],-6.03% (inactive)
CCOC(=O)c1[nH]c(C)c(C(=O)N2CCN(C(=O)c3ccco3)CC2)c1C,viability,[1],88.5%
same,Her2 level,[2],95.5% (inactive)
same,viability,[3],88.5% (inactive)
same,viability,[4],98.4% (inactive)
same,viability,[5],97.8% (inactive)
same,differential viability (reversal),[6]; H69AR cells + 2 uM doxorubicin,2.2% (inactive)
same,viability,[6]; [9],95.6%
same,viability,[6]; [10],97.8%
same,inhibition,[7],-11.6% (inactive)
same,inhibition,[8],-0.48% (inactive)
CCN(CC)c1ccc(NC(=O)CN2CCN(CC(=O)Nc3ccccc3F)CC2)cc1,viability,[1],81.5%
same,Her2 level,[2],93.5% (inactive)
same,viability,[3],81.5% (inactive)
same,viability,[4],80.2% (inactive)
same,viability,[5],99.6% (inactive)
same,differential viability (reversal),[6]; H69AR cells + 2 uM doxorubicin,11% (inactive)
same,viability,[6]; [9],88.6%
same,viability,[6]; [10],99.6%
same,inhibition,[7],-3.95% (inactive)
same,inhibition,[8],-1.33% (inactive)
CCCc1nnc(NC(=O)CCC(=O)N2CCN(CCOc3ccc(C)cc3)CC2)s1,viability,[1],93.5%
same,Her2 level,[2],74% (inactive)
same,viability,[3],93.5% (inactive)
same,viability,[4],92% (inactive)
same,viability,[5],93.2% (inactive)
same,differential viability (reversal),[6]; H69AR cells + 2 uM doxorubicin,-6.29% (inactive)
same,viability,[6]; [9],99.4%
same,viability,[6]; [10],93.2%
same,inhibition,[7],-4.03% (inactive)
same,inhibition,[8],-2.83% (inactive)
COC(=O)CC1SCCNC1=O (stereo not given),viability,[1],92%
same,Her2 level,[2],94% (inactive)
same,viability,[3],92% (inactive)
same,viability,[4],103% (inactive)
same,viability,[5],95.6% (inactive)
same,differential viability (reversal),[6]; H69AR cells + 2 uM doxorubicin,5.06% (inactive)
same,viability,[6]; [9],90.6%
same,viability,[6]; [10],95.6%
same,inhibition,[7],5.87% (inactive)
same,inhibition,[8],23.7% (inactive)
CCOC(=O)c1c(C)oc2ccc(OCC(=O)N(CC)CC)cc12,viability,[1],85.5%
same,Her2 level,[2],85% (inactive)
same,viability,[3],85.5% (inactive)
same,viability,[4],101% (inactive)
same,viability,[5],101% (inactive)
same,differential viability (reversal),[6]; H69AR cells + 2 uM doxorubicin,3.73% (inactive)
same,viability,[6]; [9],97.2%
same,viability,[6]; [10],101%
same,inhibition,[7],-5.26% (inactive)
same,inhibition,[8],-0.32% (inactive)
CC(C)Cn1c(=O)c(C(=O)Nc2ccccc2S(N)(=O)=O)c(O)c2ccccc21,viability,[1],118%
same,Her2 level,[2],91.5% (inactive)
same,viability,[3],118% (inactive)
same,viability,[4],62.9% (inactive)
same,viability,[5],16.1% (active)
same,differential viability (reversal),[6]; H69AR cells + 2 uM doxorubicin,-11.4% (inactive)
same,viability,[6]; [9],27.5%
same,viability,[6]; [10],16.1%
same,inhibition,[7],10.3% (inactive)
same,inhibition,[8],8.67% (inactive)
CCn1c(=O)cc(OCC(=O)NC2CCCCC2)c2ccccc21,viability,[1],86%
same,Her2 level,[2],98.5% (inactive)
same,viability,[3],86% (inactive)
same,viability,[4],91.5% (inactive)
same,viability,[5],87% (inactive)
same,differential viability (reversal),[6]; H69AR cells + 2 uM doxorubicin,9.56% (inactive)
same,viability,[6]; [9],77.5%
same,viability,[6]; [10],87%
same,inhibition,[7],-0.77% (inactive)
same,inhibition,[8],0% (inactive)
O=C(CSc1nc(-c2ccccc2)cs1)NCc1ccco1,viability,[1],100%
same,Her2 level,[2],102% (inactive)
same,viability,[3],100% (inactive)
same,viability,[4],103% (inactive)
same,viability,[5],94.8% (inactive)
same,differential viability (reversal),[6]; H69AR cells + 2 uM doxorubicin,1.79% (inactive)
same,viability,[6]; [9],93%
same,viability,[6]; [10],94.8%
same,inhibition,[7],-6.08% (inactive)
same,inhibition,[8],-9.18% (inactive)
CCOc1cccc(C(=O)N(Cc2ccc(F)cc2)C2CCS(=O)(=O)C2)c1 (stereo not given),viability,[1],97%
same,Her2 level,[2],98% (inactive)
same,viability,[3],97% (inactive)
same,viability,[4],100% (inactive)
same,viability,[5],86.3% (inactive)
same,differential viability (reversal),[6]; H69AR cells + 2 uM doxorubicin,-3.54% (inactive)
same,viability,[6]; [9],89.9%
same,viability,[6]; [10],86.3%
same,inhibition,[7],-1.82% (inactive)
same,inhibition,[8],-2.33% (inactive)
O=C1c2ccccc2C(O)(Cc2ccccc2)N1Cc1ccco1 (stereo not given),viability,[1],88.5%
same,Her2 level,[2],104% (inactive)
same,viability,[3],88.5% (inactive)
same,viability,[4],89% (inactive)
same,viability,[5],95.7% (inactive)
same,differential viability (reversal),[6]; H69AR cells + 2 uM doxorubicin,10.1% (inactive)
same,viability,[6]; [9],85.6%
same,viability,[6]; [10],95.7%
same,inhibition,[7],-2.37% (inactive)
same,inhibition,[8],-9.19% (inactive)
CCOC(=O)Nc1ccc(OC)cc1S(=O)(=O)N1CCCCC1,viability,[1],88.5%
same,Her2 level,[2],93% (inactive)
same,viability,[3],88.5% (inactive)
same,viability,[4],112% (inactive)
same,viability,[5],99% (inactive)
same,differential viability (reversal),[6]; H69AR cells + 2 uM doxorubicin,17.7% (inactive)
same,viability,[6]; [9],81.3%
same,viability,[6]; [10],99%
same,inhibition,[7],-1.84% (inactive)
same,inhibition,[8],-1.8% (inactive)
Cc1cc(=O)oc2cc(OCC(=O)OCc3nnc(-c4ccccc4)o3)ccc12,viability,[1],106%
same,Her2 level,[2],92.5% (inactive)
same,viability,[3],106% (inactive)
same,viability,[4],84.1% (inactive)
same,viability,[5],94.9% (inactive)
same,differential viability (reversal),[6]; H69AR cells + 2 uM doxorubicin,3.04% (inactive)
same,viability,[6]; [9],91.9%
same,viability,[6]; [10],94.9%
same,inhibition,[7],-6.18% (inactive)
same,inhibition,[8],-0.16% (inactive)
O=C(COc1cccc(Oc2ccccc2)c1)Nc1ncccn1,viability,[1],99.5%
same,Her2 level,[2],106% (inactive)
same,viability,[3],99.5% (inactive)
same,viability,[4],110% (inactive)
same,viability,[5],94.3% (inactive)
same,differential viability (reversal),[6]; H69AR cells + 2 uM doxorubicin,6.76% (inactive)
same,viability,[6]; [9],87.5%
same,viability,[6]; [10],94.3%
same,inhibition,[7],-3.9% (inactive)
same,inhibition,[8],-3.81% (inactive)

# — PubChem BioAssay
